Experimental data collected from several papers.
KIT D816H: Mast/stem cell growth factor receptor Kit (KIT, Homo sapiens, UniProt P10721, D816H)
KIT V559D: Mast/stem cell growth factor receptor Kit (KIT, Homo sapiens, UniProt P10721, V559D)
KIT A829P: Mast/stem cell growth factor receptor Kit (KIT, Homo sapiens, UniProt P10721, A829P)
KIT T670I/V559D: Mast/stem cell growth factor receptor Kit (KIT, Homo sapiens, UniProt P10721, T670I/V559D)
KIT D816V: Mast/stem cell growth factor receptor Kit (KIT, Homo sapiens, UniProt P10721, D816V)

Compound	target	assay	conditions	remaining binding [%]
CNC(=O)c1ccc(Nc2ncc(C(F)(F)F)c(NCc3nccnc3N(C)S(C)(=O)=O)n2)cc1	KIT D816H	cell-free assay, competition with immobilised ligand	0.1 µM	71
c1cncc(-c2cccc(Nc3nccc(NC4CCCCC4)n3)c2)c1	KIT V559D	binding, competition with immobilised ligand	10 µM	1.2
O=C(c1ccc(Nc2ncc(Cl)c(-c3ccc(Cl)s3)n2)cc1)N1CCC(N2CCCC2)CC1	Mast/stem cell growth factor receptor Kit (KIT, Homo sapiens, UniProt P10721, V559D/V654A)	binding, competition with immobilised ligand	1 µM	9.3
Cn1cc(Cl)c2c(Oc3c(F)cc(Nc4cc(Cl)nc(N)n4)cc3F)ccnc21	KIT A829P	cell-free assay, competition with immobilised ligand	0.1 µM	63
CCN1CCN(Cc2ccc(C(=O)Nc3ccc(C)c(Oc4ccc5c(c4)CC(=O)N5)c3)cc2C(F)(F)F)CC1	KIT T670I/V559D	binding, competition with immobilised ligand	1 µM	58
O=C(NCCCN1CCOCC1)c1ccc(Nc2nccc(-c3cc4ccccc4s3)n2)cc1	KIT V559D	binding, competition with immobilised ligand	1 µM	26
O=C(Nc1c[nH]nc1C(=O)NC1CCNCC1)c1cc(F)cc(F)c1	KIT T670I/V559D	binding, competition with immobilised ligand	1 µM	100
CN(C)c1nccc(-c2cnc3ncccn23)n1	KIT T670I/V559D	binding	1 µM	92
CNC(=O)[C@@H]1CC[C@@H](n2c(-c3ccc4cnccc4c3)nc3ccc(C(=O)NCc4cccc(C(N)=O)c4)cc32)C1	KIT D816V	binding, competition with immobilised ligand	1 µM	99
CN(C)c1nccc(-c2cnn3ncccc23)n1	KIT D816V	binding	1 µM	60
COc1cnc(Nc2cccc(S(N)(=O)=O)c2)nc1N1CCN(c2ccccc2)CC1	Mast/stem cell growth factor receptor Kit, autoinhibited (KIT, Homo sapiens, UniProt P10721)	binding, competition with immobilised ligand	1 µM	90
C[C@@H]1CCN(c2nccc(-c3cnn4ncccc34)n2)C1	KIT T670I/V559D	binding	1 µM	100
Cc1cnc(Nc2ccc(C(=O)N3CCC(N4CCCC4)CC3)cc2)nc1-c1cc2ccccc2s1	KIT T670I/V559D	binding, competition with immobilised ligand	1 µM	10
CN1CCN(c2ccc(Nc3nccc(-c4ccccc4)n3)cc2C(F)(F)F)CC1	KIT A829P	binding	10 µM	20
NS(=O)(=O)c1cc(NC(=O)C2(c3ccccc3Cl)CC2)ccc1Oc1cccc(Cl)c1	KIT A829P	cell-free assay, competition with immobilised ligand	1 µM	69
CC1CCCN1c1nccc(-c2cnn3ncccc23)n1 (stereo not drawn)	KIT V559D	binding	1 µM	100
NS(=O)(=O)c1cc(NC(=O)Cc2ccccc2)ccc1Oc1cccc(Cl)c1	Mast/stem cell growth factor receptor Kit (KIT, Homo sapiens, UniProt P10721)	cell-free assay, competition with immobilised ligand	1 µM	89
CN(C)c1ncc(F)c(-c2cnn3ncccc23)n1	KIT D816H	binding	1 µM	72
O=c1nc(-c2ccccn2)sc2ccccc12	KIT D816H	binding, competition with immobilised ligand	1 µM	92
N[C@H]1CCN(c2nccc(-c3cnn4ncccc34)n2)C1	KIT V559D	binding	1 µM	87
Cc1c(NC(=O)c2cc(C(N)=O)nc3cc(F)ccc23)c(C(F)(F)F)nn1Cc1ccc(C(C)(C)C)cc1	Mast/stem cell growth factor receptor Kit (KIT, Homo sapiens, UniProt P10721, L576P)	cell-free assay, competition with immobilised ligand	1 µM	95
C[C@@H](c1ccc(-n2cnc3c(N)ncnc32)cc1)N1CCc2nn(C)c(Cc3ccccc3)c2C1=O	KIT T670I/V559D	binding, competition with immobilised ligand	0.1 µM	99
COc1ccnn2ncc(-c3ccnc(N(C)C)n3)c12	KIT D816V	binding	1 µM	100
C[C@@H](c1cccc(C#N)c1)n1cc(Cl)cc(C(N)=O)c1=N	KIT D816H	cell-free assay, competition with immobilised ligand	1 µM	100
